Measurements published in publication PMC4050360 (Results in Pharma Sciences, 2014).
≈ marks a conversion by molar mass, not a printed value.

What was measured:
[1] = In vivo pharmacokinetic study, intravenous emulsion; set-up: species or system female Sprague Dawley rats; conditions: rat
Method in brief: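 Female Sprague Dawley rats (248–276 g; n = 6/group) received a tail-vein dose molar equivalent to 5 mg aripiprazole/kg. Vehicle: submicron emulsion (20% w/w MCT oil, 1.2% lecithin, 2% glycerol, water; 1 mg aripiprazole-equivalent/mL). K-EDTA blood was sampled at 5, 15, 30 min and 1–24 h. Acidified-acetonitrile plasma extracts with d8 internal standard were analysed by positive-ESI MRM. Two-compartment fit; trapezoidal AUC extrapolated to infinity; mean ± SEM.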

[2] = cited from earlier work
[3] = ref 41 (Scifinder); cited from earlier work
[4] = female, Sprague Dawley, plasma, iv, 5 mg/kg

clearance ([1]; female, Sprague Dawley, plasma, iv, 5 mg aripiprazole/kg (molar equivalent)) [mL/min/kg]	Vd [1, 4] [L/kg]	half-life [1, 4] [h]	AUC0?8 ([1]; i.v., molar equivalent to 5 mg aripiprazole/kg, n = 6, mean ± SEM) [nmol?h/L]	SMILES	solubility in water [2] [µM]	Estimated pKa [3]
22.8	8.16 ± 0.75	~4.2	8176 ± 2647	O=C1CCc2ccc(OCCCCN3CCN(c4cccc(Cl)c4Cl)CC3)cc2N1 [aripiprazole]	9 (≈ 4.04 µg/mL)	–
–	–	–	–	O=C1CCc2ccccc2N1 [3,4-dihydro-2(1H)-quinolinone]	–	14.6
